Experimental data from different studies.
Each line is one published result; the experiments were not run side by side.
Medium: plasma

COc1cc(-c2cc(C(C)=O)n3ccccc23)c(OC)cc1Cn1ccnc1 — AUC(0-t) (male Sprague-Dawley rat; intravenous; 5 mg/kg): 4280 ng·h/mL
Cn1c(=O)c2[nH]cnc2n(C)c1=O — AUC(0-t) (male Sprague-Dawley rat; intravenous; 22.5 mg/kg): 53800 ng·h/mL
C=CC(=O)N1CCC[C@@H](n2nc(-c3ccc(Oc4ccccc4)cc3)c3c(N)ncnc32)C1 — AUC(0-t) (rat; oral; 40 mg/kg): 304 ng·h/mL
Nc1ccn([C@@H]2O[C@H](CO)[C@@H](O)C2(F)F)c(=O)n1 — AUC(0-t) (male Sprague-Dawley rat; intraperitoneal; 5 mg/kg): 22900 ng·h/mL
C=CC(=O)N1CCC([C@@H]2CCNc3c(C(N)=O)c(-c4ccc(Oc5ccccc5)cc4)nn32)CC1 — AUC(0-t) (Sprague-Dawley rat; oral; 16 mg/kg): 1450 ng·h/mL
C[C@H]1Oc2cc(cnc2N)-c2c(nn(C)c2C#N)CN(C)C(=O)c2ccc(F)cc21 — AUC(0-t) (male Sprague-Dawley rat; oral; 50 mg/kg; single dose): 24800 ng·h/mL
O=C1CCC(N2Cc3cc(C4CCN(Cc5ccccc5)CC4)ccc3C2=O)C(=O)N1 (stereo not shown) — AUC(0-t) (male Sprague-Dawley rat; oral; 3 mg/kg): 336 ng·h/mL
CNC(=O)c1cc(Oc2ccc(NC(=O)Nc3ccc(Cl)c(C(F)(F)F)c3)cc2)ccn1 — AUC(0-t) (male Sprague-Dawley rat; oral; 100 mg/kg; single dose): 17700 ng·h/mL
CONC(=O)c1cccc2c1cc(C)n2-c1nc2c(c(NCc3ccccc3)n1)CCCN2 — AUC(0-t) (male Sprague-Dawley rat; intravenous; 1 mg/kg; single dose): 20.1 ng·h/mL
COc1nc(-c2cccc(-c3ccccc3)c2C)ccc1CNCCNC(=O)CCCCCCCCCCC(=O)N1CCN(CCNC(=O)c2cc3c(=O)n4cccc(C)c4nc3n(CCc3cccs3)c2=N)CC1 — AUC(0-t) (male Sprague-Dawley rat; oral; 40 mg/kg): 257 ng·h/mL
COc1ccc(N(Cc2csc(-c3ccccc3)n2)C(=O)CCCCCC(=O)NO)cc1 — AUC(0-t) (female Sprague-Dawley rat; oral; 30 mg/kg): 18.4 ng·h/mL
CCCCC(=O)Nc1ccc(-c2ccc3ncn(CCC)c(=O)c3c2)cn1 — AUC(0-t) (male rat; oral; 10 mg/kg): 1200 ng·h/mL
Cc1ccc2c(c1)C(=O)[C@]1(O)CCN(c3ccc4nc(C)ccc4c3)C1=N2.Cl — AUC(0-t) (male rat; subcutaneous; 40 mg/kg; multiple doses, once daily): 20.4 µM·h
C[C@H]1[C@@H](O)O[C@@H]2O[C@@]3(C)CC[C@H]4[C@H](C)CC[C@@H]1[C@@]24OO3 — AUC(0-t) (male Sprague-Dawley rat; oral; 10 mg/kg): 234 ng·h/mL
CC(=O)c1c(C)c2cnc(Nc3ccc(N4CCNCC4)cn3)nc2n(C2CCCC2)c1=O — AUC(0-t) (male Sprague-Dawley rat; intravenous; 5 mg/kg): 1900 ng·h/mL
CCN(CC)Cc1ccc2cc(COC(=O)Nc3ccc(C(=O)NO)cc3)ccc2c1 — AUC(0-t) (male Sprague-Dawley rat; oral; 10 mg/kg): 8490 ng·h/mL
